Screening results as filed in PubChem BioAssay.
Only some compounds are listed: those with a hit (about 1.1% of all), similar ones and a draw of the others.
S1P4 antagonist = S1P4 receptor antagonists, primary screen, cell-based | S1P4-expressing cells, antagonist mode, reporter read-out | inhibition, % at 4.98 µM | 0.26% of 220,000 active | AID 1510, 2009; in the data active = inhibition above about 29%;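 also: 0% = wells stimulated with agonist and 100% = vehicle wells without agonist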
TNAP inh noacc = human TNAP enzyme inhibitors, primary screen, biochemical, luminescent, no phosphate acceptor, uHTS; 0.26% of 200,000 active; AID 1012, 2008; Alkaline phosphatase, tissue-nonspecific isozyme (Homo sapiens), P05186; inhibition, % at 20 µM; purified TNAP, CDP-star luminescence, 30 min;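 active = tissue-nonspecific alkaline phosphatase inhibition above about 50% at 20 µM in the single-dose screen, limit read from the data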;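 also: 0% = DMSO negative control and 100% = EDTA positive control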
S1P4 ag = S1P4 receptor agonists, primary screen, cell-based; S1P4-expressing cell line, agonist reporter assay; Sphingosine 1-phosphate receptor 4 (Homo sapiens), O95977; activation, % at 4.98 µM; 0.35% of 220,000 active; in the data active = activation above about 11%;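 also: 0% = DMSO vehicle and 100% = reference agonist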
TNAP inh hiacc = human TNAP enzyme inhibitors, primary screen, biochemical, luminescent, high phosphate acceptor level, uHTS | purified TNAP, CDP-star luminescence, 1 M DEA | inhibition, % at 20 µM | Alkaline phosphatase, tissue-nonspecific isozyme (Homo sapiens), P05186 | 0.03% of 200,000 active;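 active = over 50% inhibition of tissue-nonspecific alkaline phosphatase at 20 µM in the single-dose screen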;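 also: plate controls were DMSO wells for no effect and EDTA-quenched wells as full inhibition for full effect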
S1P3 antagonist = S1P3 receptor antagonists, primary screen, cell-based | CHO S1P3 NFAT-BLA reporter, FRET fluorescence, antagonist mode | Sphingosine 1-phosphate receptor 3 (Homo sapiens), Q99500 | inhibition, % at 4.98 µM | 0.27% of 170,000 active;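 active = inhibition above the plate cutoff, the mean inhibition of test wells on that plate plus 3 SD, cut at about 28% in these data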;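 also: cells challenged with S1P at its EC80 of 0.8 µM; blue over green emission ratio from cleaved BLA substrate after 4 h stimulation; 0% = S1P-stimulated wells and 100% = unstimulated DMSO-only wells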
TNAP act hiacc = TNAP activators at high phosphate acceptor level, primary screen, biochemical, luminescence, uHTS; Alkaline phosphatase, tissue-nonspecific isozyme (Homo sapiens), P05186; purified TNAP, CDP-star luminescence, 1 M DEA, 30 min; active compounds read high; 0 = EDTA background, 1 = DMSO-only activity; activation factor at 20 µM; 200,000 tested, under 10 active;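 active = activation factor at least 2 at 20 µM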
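system = human TNAP | amount = enzyme diluted 1/800 final | reagent = 100 µM CDP-star substrate | signal = luminescent substrate turnover signal | dosing = one dose, 20 µM | benchmarks = EDTA negative control, DMSO positive control | measure = activation factor | timing = 30 min reaction, room temperature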
S1P4 antag conf = S1P4 receptor antagonists, human, confirmation, cell-based; shares compounds with S1P4 antagonist; inhibition, % at 4.98 µM; 71% of 520 active; S1P4-expressing cell line, antagonist mode, reporter read-out; AID 1524, 2009; in the data active = inhibition above about 30%
S1P1 antag = S1P1 receptor antagonists, human, counter-screen for S1P4 antagonist project, cell-based. shares compounds with S1P4 antagonist. cell-based S1P1 antagonist counterscreen, inhibition. inhibition, % at 4.98 µM. 37% of 520 active. AID 1564, 2009; in the data active = inhibition above about 40%;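 also: receptor stimulated with S1P near its EC80; 0% = agonist stimulated wells and 100% = vehicle only wells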
Target sequence (P21453 whole entry, looked up): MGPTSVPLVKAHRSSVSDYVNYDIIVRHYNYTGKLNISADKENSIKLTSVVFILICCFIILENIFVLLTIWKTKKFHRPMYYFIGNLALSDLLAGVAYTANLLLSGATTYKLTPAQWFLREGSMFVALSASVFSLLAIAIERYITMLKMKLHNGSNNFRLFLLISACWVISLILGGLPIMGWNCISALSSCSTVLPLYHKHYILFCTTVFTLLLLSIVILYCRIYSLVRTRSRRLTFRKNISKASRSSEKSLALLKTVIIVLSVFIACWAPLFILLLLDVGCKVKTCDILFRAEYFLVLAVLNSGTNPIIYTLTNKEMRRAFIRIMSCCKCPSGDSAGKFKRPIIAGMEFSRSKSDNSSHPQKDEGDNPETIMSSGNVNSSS
The depositor's hits bear a star; / = no result given.

SMILES	S1P4 antagonist	TNAP inh noacc	S1P4 ag	TNAP inh hiacc	S1P3 antagonist	TNAP act hiacc	S1P4 antag conf	S1P1 antag
CN(C)/N=C/C=C1\CCC/C(=C\c2ccc(F)c(F)c2)C1=O	29.2*	-0.8	0.5	-7.1	-3.0	1.1	33.5*	41.9*
CCOC(=O)COc1ccc(S(=O)(=O)N2CCN(c3ccccc3F)CC2)cc1	36.1*	-6.3	-3.8	-3.1	-6.0	1	26.4	-21.5
COc1ccc([N+](=O)[O-])c(S(=O)(=O)c2ccccc2)n1	88.5*	/	-1.9	/	-9.9	/	118.6*	79.1*
Cc1ccc(C)c(NC(=O)C(c2ccccc2)N2CCOCC2)c1 (configuration not stated)	2.5	-6.9	-0.5	-6.6	-12.1	1.1	/	/
N#C/C(=C\c1cccc(O)c1)c1nc2ccccc2o1	31.6*	/	0.8	/	11.2	/	1.1	7.2
CCOc1cc(/C=C\[N+](=O)[O-])ccc1OCC(=O)Nc1ccccc1C	58.2*	-1.2	1.3	4.3	/	1	117.9*	83.5*
COc1ccc(N2C(=O)CC(N3CCN(S(=O)(=O)c4ccc(Cl)cc4)CC3)C2=O)cc1 (configuration not stated)	30.0*	-12.3	0.4	-4.9	-10.4	1	-7.3	-5.5
Cc1noc(/C=C/c2nn(C)cc2Cl)c1[N+](=O)[O-]	34.5*	/	1.2	/	-0.3	/	59.1*	20.7
CC(=O)OC(C(=O)N1CCOCC1)c1c(F)cccc1F (configuration not stated)	-20.4	-8.4	-0.3	/	-19.3	/	/	/
Cn1cccc1-c1cc(C(=O)N2CCc3c([nH]c4ccccc34)C2c2ccccn2)[nH]n1 (configuration not stated)	4.0	18.5	-0.7	-3.3	-12.2	1	/	/
COc1ccc(NC(=O)/C(Cl)=C(/Cl)S(=O)(=O)Cc2ccccc2)cn1	66.5*	-9.1	4.2	4.3	/	1	118.9*	61.5*
CCC(CC)NC(=O)CO/N=C/c1ccccc1OC(F)F	38.7*	-10.2	1.1	-4.5	-19.4	1	0.5	-5.7
CN(C)c1ccc(/C=N/n2c(-c3ccccc3Br)n[nH]c2=S)cc1	-1.9	/	0.8	/	-15.6	/	/	/
CS(=O)(=O)c1nc(-c2ccccc2)cc(C(F)(F)F)n1	39.9*	-3.6	0.1	0.1	/	1	115.6*	18.0
O=C(CN1C(=O)/C(=C\c2cccc(Cl)c2)Oc2ccccc21)N1CCN(c2ccccn2)CC1	-16.8	-9.5	0.9	-3.2	-5.5	1	/	/
COC(=O)N/N=C\C=C\c1ccc2c(c1)OCO2	55.2*	-11.0	-0.5	1.7	/	1	-19.5	-14.3
CC(C)c1ccc[n+](-c2nc([O-])sc2C=O)c1	11.1	/	-1.2	/	-0.3	/	/	/
Cc1ccc(NC(=O)CS(=O)CC(=O)Nc2ccc(N3CCOCC3)cc2)cc1Cl (configuration not stated)	30.1*	-5.0	-0.5	-5.6	-39.4	1.1	3.6	-4.3
Cc1ccc(-n2cc(C(=O)O)c(=O)cc2C)c(C)c1	4.4	-15.2	-0.1	-6.4	-13.5	1.1	/	/
O=c1c2ccccc2nc(SCCN2CCCCC2)n1CCc1ccccc1	-2.6	-9.2	-0.4	-6.3	-3.7	1.1	/	/
O=C(COc1ccccc1C(=O)O)Nc1nc2ccc([N+](=O)[O-])cc2s1	-3.4	/	0.8	/	-6.2	/	/	/
Cc1ccccc1CS(=O)(=O)c1nnc([C@H](Cc2ccccc2)NC(=O)OC(C)(C)C)o1	71.1*	-3.6	-1.7	-7.2	/	1.1	108.3*	34.1
CC(C)c1ccc(CNc2c([N+](=O)[O-])c(=O)oc3ccccc23)cc1	32.1*	-0.7	-0.3	1.7	-28.6	1	-3.4	-8.7
Cc1cccc(NC(=O)C2CCCN(C(=O)NC3CCCCC3)C2)c1C (configuration not stated)	35.8*	-12.9	0.2	-4.7	2.2	1	-16.0	-9.7
CCC(CC)C1C(C#N)=C(N)Oc2n[nH]c(C)c21 (configuration not stated)	-7.8	18.5	1.4	-6.7	/	1.1	/	/
SMILES	S1P4 antagonist	TNAP inh noacc	S1P4 ag	TNAP inh hiacc	S1P3 antagonist	TNAP act hiacc	S1P4 antag conf	S1P1 antag
COc1ccc([N+](=O)[O-])c(S(=O)(=O)c2ccc(Cl)cc2)n1	92.8*	/	-1.4	/	-7.3	/	116.9*	103.6*
COC(=O)c1ccc2c(c1)C(C)(C)C(/C=C/c1ccccc1O)=[N+]2C	37.0*	44.7	-1.1	29.2	/	0.7	115.9*	82.3*
N#Cc1cc(Oc2cccc3cccnc23)c(-n2nnc3ccccc32)cc1C#N	33.6*	-3.5	7.4	2.9	/	1	11.7	-19.7
C/C(=N\NC(=O)c1cc(C(C)C)[nH]n1)c1ccco1	-8.4	-56.0	0.6	-2.4	-6.5	1	/	/
Cc1nc(N=Nc2ccc(O)cc2)n[nH]1	-12.7	/	0.3	/	-4.3	/	/	/
O=S(=O)(c1ccc(F)cc1)c1snnc1-c1ccccc1	8.8	-11.1	-1.3	-4.2	-16.8	1	/	/
CC(=O)Nc1cccc(C(=O)/C=C/c2ccc(F)cc2)c1	46.1*	-10.8	-1.3	-2.0	-0.8	1	71.9*	23.4
NC(=O)C1(N2CCCCC2)CCN(C(=S)Nc2ccc(S(N)(=O)=O)cc2)CC1	-5.7	-6.3	0.5	-5.7	-15.1	1.1	/	/
CC(Nc1ccc2c(c1)OCCO2)C(=O)N1CCc2ccccc21 (configuration not stated)	-11.8	-7.9	0.8	-5.3	-2.9	1.1	/	/
Cc1ccccc1NC(=O)N1CCc2ccccc2C1	32.3*	-8.7	0.7	-6.5	-6.7	1.1	80.1*	-6.8
Cc1nnc(-c2ccc(Oc3ccc(Br)cc3)c([N+](=O)[O-])c2)o1	-16.7	-11.0	1.7	2.4	8.9	1	/	/
CC(C)c1nc(SCC(=O)Nc2c[nH]c(=O)[nH]c2=O)c2cnn(-c3ccccc3)c2n1	7.4	-53.5	0.6	-4.9	-13.0	1	/	/
O=C(O)c1ccc(S(=O)(=O)c2ccc(Sc3ccc(C(=O)O)c(C(=O)O)c3)cc2)cc1	-6.7	1.4	-0.7	-6.4	4.8	1.1	/	/
O=S(=O)(c1ccc(Cl)cc1)c1snnc1-c1ccccc1	35.8*	-9.4	-2.1	-0.2	/	1	72.3*	8.3
CCOC(=O)C1(Cc2ccccc2)CCN(Cc2cn(CC(=O)OC)c3ccccc23)CC1	29.6*	-12.2	0.6	-11.2	-0.1	1.1	5.1	15.6
O=C(O)CCn1c(=O)[nH]c2ccccc2c1=O	35.7*	-11.7	-1.8	-2.1	-28.9	1	-0.5	-12.5
